Screens: PubChem BioAssay, Broad Institute
Only some compounds are listed: those with a hit (about 3.1% of all), similar ones and a draw of the others.
Env fusion inh – inhibitors of HIV Env-mediated cell fusion. 360,000 tested, 1.1% active. inhibition, % at 12.3 µM. HeLa-JRFL Env/CEM21 cell fusion, luciferase;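 active means mean replicate inhibition score of at least 50 and every replicate individually at or above 50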;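 further: 0% = plate neutral controls and 100% = maraviroc near 300 nM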
CFTR F508del cor – correctors of CFTR F508del function in bronchial epithelial cells; CFBE cells, YFP halide quenching; stimulated with forskolin plus potentiator P3; % fluorescence drop versus neutral controls; activity (quench increase), % at 7.58 µM; 350,000 tested, 0.36% active;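 active means mean added fluorescence quench of at least 8% versus neutral control, with both replicates also reaching 8%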;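 further: cells transiently co-express mutant CFTR-F508del with the halide-sensitive YFP; corrector assay measuring rescue of mutant channel to the surface after 24 h compound exposure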
Ecoli rRNA inh – inhibits bacterial ribosomal RNA function over humanized ribosomes; E. coli WT GFP vs humanized-ribosome RFP mutants, fluorescence, 24 h; stronger effect = lower value; DMSO median 0, no signal -100; 350,000 tested, 1.6% active; GFP signal change (wild-type ribosome), % (no concentration beside the values);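 active means significant combined selectivity score with lowered wild-type GFP, culture density cut under 30%, mutant RFP and density less affected; inactive means any of these conditions unmet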
miR-122 sensor – miR-122 inhibition in Huh7 cells | Huh7 miR-122 Renilla luciferase sensor, 48 h; neutral wells = 0, positive control = 100 | activation (reporter increase), % at 12.5 µM | 340,000 tested, 0.3% active | AID 602342;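 active means mean replicate activation score at least 90 and every replicate individually at or above 90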;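 further: higher luciferase means less miR-122 activity so hits act as miR-122 inhibitors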
Cneo AK release – Cryptococcus neoformans lysis via adenylate kinase release; lysis activity, % at 15 µM; AID 651654; C. neoformans lysis, adenylate kinase release luminescence, 4 h; normalised: neutral wells 0, clomiphene wells 100; 360,000 tested, 0.2% active;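 active means mean lysis activity across replicates of at least 80%, whatever share of replicates individually reach that level; inactive means mean lysis activity below 80%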
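Material: C. neoformans cells; Schedule: 4 h static compound exposure, 37 °C, read 1 h post-reagent; Measured by: adenylate kinase release luminescence; Read-out: signal increase indicating cell lysis; Controls: Clomiphene as positive lysis control.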
INS-1E GSIS act – primary screen for activators of insulin secretion dependent on glucose, INS-1E cells, GLuc reporter luminescence | INS-1E GLuc reporter insulin secretion, 2-3 h | activation, % at 16.6 µM | 370,000 tested, 0.61% active;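 active means lowest replicate activation of at least 40%, so every replicate reaches that level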;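 further: 0% = median of neutral control wells and 100% = median of IBMX positive control wells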
* marks the source's active call; other numbers are inactive results; · = no result given; [ ] = dose if it differs, or a comment.

SMILES	Env fusion inh	CFTR F508del cor	Ecoli rRNA inh	miR-122 sensor	Cneo AK release	INS-1E GSIS act
Cc1ccc(NC(=O)COC(=O)C2CC3C=CC2C3)cc1S(=O)(=O)N1CCCCC1 (stereo not given)	-6	-1	-26*	-4	1	-9
O=C(CCCNC(=O)c1ccc(Cl)cc1)Nc1ncccc1O	·	-1	-8	-6	1	28
O=C(C[C@@H]1CC[C@H]2[C@@H](COC[C@@H](O)CN2C(=O)C2CCCC2)O1)NCc1ccncc1	·	1	0	138*[16.7 µM]	-2	5
Cc1cc(Cl)cc(C)c1OCCCCCn1ccnc1	32	-1	-42	4	10	·
CSc1cccc(NC(=O)CSc2nc3ccccc3o2)c1	·	-1	-25*	-1	-1	-3
CC=Cc1ccc2n(c1=O)C[C@H]1[C@H](CO)[C@@H](C(=O)NCc3ccccn3)[C@@H]2N1CCC (mixture of isomers)	·	2	2	5[16.7 µM]	0	0
CO[C@@H]1CN(C)C(=O)c2ccc(NC(=O)Nc3ccccc3)cc2OC[C@H](C)N(C(C)=O)C[C@@H]1C	14[16.7 µM]	·	-3	1[16.7 µM]	4	-12
C[C@H](CO)N1C[C@H](C)[C@@H](CN(C)S(=O)(=O)c2ccc(Cl)cc2)Oc2c(NS(=O)(=O)c3ccc(F)cc3)cccc2C1=O	-23[16.7 µM]	2	0	12[16.7 µM]	127*	-9
CC(C)NC(=O)Nc1ccc2c(c1)C(=O)N([C@@H](C)CO)C[C@@H](C)[C@H](CN(C)Cc1ccncc1)OCCCC[C@@H](C)O2	4[16.7 µM]	0	-3	-1[16.7 µM]	111*	3
Cc1ccccc1NS(=O)(=O)c1cc(C(=O)NCc2ccco2)ccc1C	-57	·	·	71	-2	-15
CC(=O)O[C@@H]1C=C[C@@H](C#Cc2ccc(C(C)(C)C)cc2)O[C@@H]1COC(=O)NC(C)C	-48	1	17	·	·	-15
Cc1ccc(S(=O)(=O)N(C)c2ccc(C(=O)N3CCN(Cc4ccc5c(c4)OCO5)CC3)cc2)cc1	83*	·	·	·	5	-31
Cn1c(=O)c(-c2cc(=O)[nH][nH]2)c(O)c2ccccc21	8	-1	-34*	-1	·	5
CN(CC(=O)Nc1cc(S(=O)(=O)N2CCCCCC2)ccc1Cl)Cc1ccc2c(c1)OCO2	40	-1	2	0	-1	-9
Cc1ccc(NS(=O)(=O)c2ccc3c(c2)NC(=O)CO3)c(C)c1	2	-1	-6	12	0	0
CCOC(=O)c1ccc(NC(=O)Nc2ccc(OC)c(OC)c2)cc1	17	·	·	4	-2	-23
Cc1cccc(N2CCN(C(=O)c3c(-c4ccccc4Cl)noc3C)CC2)c1C	23	14*	-4	40	-2	-8
CC(C)C#Cc1ccc([C@@H]2[C@H](C#N)N(C(=O)C3CC3)[C@H]2CO)cc1	-16[16.7 µM]	2	2	·	6	-3
COc1ccc(-c2ccc(SCc3ccccn3)nn2)cc1OC	5	3	-17	-4	·	83*
COC(=O)c1sc(-c2ccc(C(C)(C)C)cc2)cc1NC(=O)COCC(=O)O	-9	-1	-20	-3	-14	·
NC(=O)c1cc(C(=O)c2cccc(Cl)c2Cl)c[nH]1	10	-1	-48*	-4	·	8
O=C(C[C@H]1CC[C@H]2[C@@H](COC[C@H](O)CN2C(=O)Nc2ccc(Cl)c(Cl)c2)O1)NCc1ccncc1	70*[16.7 µM]	-2	-52	-5[16.7 µM]	-1	-42
CCOC(=O)c1ccc2[nH]c3c(c2c1)CCCC3O (stereo not given)	-23	-3	-32*	·	·	24
O=C(NCc1ccccn1)c1ccccc1OCc1ccc(Cl)cc1Cl	·	0	-6	·	-3	49*
COc1cc(NC(=O)CCCOc2ccc(Cl)cc2Cl)c(C(=O)O)cc1OC	11	1	-31*	-3	-1	-3
SMILES	Env fusion inh	CFTR F508del cor	Ecoli rRNA inh	miR-122 sensor	Cneo AK release	INS-1E GSIS act
C[C@H](CO)N1C[C@H](C)[C@@H](CN(C)Cc2ccc(Oc3ccccc3)cc2)Oc2ccc(NC(=O)CCN3CCOCC3)cc2C1=O	·	-1	-3	-1[16.7 µM]	49	7
COc1cccc(C(=O)NCCSc2c(C)[nH]c3ccccc23)c1OC	4	1	-35	·	0	-29
O=C(Nc1cccc([N+](=O)[O-])c1)Nc1cccc([N+](=O)[O-])c1	12	·	-18*	·	·	-8
O=c1c2ccccc2cnn1-c1nc2ccccc2[nH]1	63*	0	7	·	·	10
COc1ccc(NC(=O)Nc2ccc3c(c2)C(=O)N([C@H](C)CO)C[C@H](C)[C@H](CN(C)S(=O)(=O)c2ccc(C)cc2)O3)cc1	87*[16.7 µM]	1	-1	-20[16.7 µM]	-8	-49
O=C(O)CCC(=O)Nc1ccccc1C(=O)Nc1ccccc1	-136	·	·	115*	-4	·
COc1ccc(C(=O)Nc2ccc(N3CCOCC3)cc2)cc1S(=O)(=O)N1CCOCC1	-11	2	-1	-3	3	25
CC(C)(C)NC(=O)CSCc1c(Cl)cccc1Cl	·	-1	-31*	·	·	-6
N#Cc1cccc(Oc2ccc(-c3cnc4ccccc4n3)cc2)c1C#N	4	·	·	·	·	87*
C[C@@H]1CCCCO[C@@H](CN(C)Cc2ccc(C(F)(F)F)cc2)[C@@H](C)CN([C@@H](C)CO)C(=O)c2cc(NS(C)(=O)=O)ccc2O1	-19[16.7 µM]	1	2	6[16.7 µM]	3	-9
COc1cccc(-c2nnn(CC(=O)O)n2)c1	-25	·	·	·	·	76*
CC(C)n1nc(C(=O)Nc2cccc(S(=O)(=O)NCc3ccco3)c2)c2ccccc2c1=O	-5	0	-21	99*	·	12
C[C@@H]1CCCCO[C@H](CN(C)S(=O)(=O)c2ccc(F)cc2)[C@H](C)CN([C@H](C)CO)C(=O)c2cc(NC(=O)Nc3ccc(F)cc3)ccc2O1	-33[16.7 µM]	-1	0	2[16.7 µM]	53	-9
O=C(N[C@H]1CC[C@@H](CCn2cc(-c3ccccc3)nn2)O[C@H]1CO)c1cnccn1	9[16.7 µM]	0	3	·	-1	-3
COc1ccc2c3c([nH]c2c1)[C@H](CO)N(C(=O)CN(C)C)CC31CCN(C(=O)c2cccnc2)CC1	-11[16.7 µM]	-1	4	·	·	0
COc1ccccc1S(=O)(=O)N1CC[C@@H]2[C@H]1c1cc(-c3ccccc3)ccc1N(C)[C@H]2CO	·	0	3	2[16.7 µM]	69	4
O=c1[nH]c2cc([N+](=O)[O-])ccc2c2ccc([N+](=O)[O-])cc12	-34	-2	9	·	·	-1
COc1ccccc1OCC(O)CN1C(=O)NC(C)(C)C1=O (stereo not given)	1	9.4*	7	·	1	-5
CCSc1ccc2nnc(-c3ccc(F)cc3)n2n1	·	-1	-35	·	0	61*
COc1ccc(NC(=O)COc2ccc(C)c(C)c2)cc1S(=O)(=O)N1CCCCC1	0	1	-8	·	-2	-17
C[C@H]1CC=CC[C@@H](c2ccc(F)cc2)NC(=O)[C@H](C)N(C)C(=O)c2ccccc2O1 (mixture of isomers)	·	·	-6	·	·	3
CC(C)NC(=O)N1Cc2cc(C(=O)NC3CCCCC3)nc(-c3cccc(-c4cccnc4)c3)c2[C@H]1CCO	·	1	-23	·	·	-37
